In ChEMBL document CHEMBL1135248, “Synthesis and evaluation of pseudopeptide analogues of a specific CXCR4 inhibitor, T140: the insertion of an (E)-alkene dipeptide isostere into the betaII'-turn moiety” (Bioorg Med Chem Lett, 2002):

Experiments:
[1] = target: T1, C-X-C chemokine receptor type 4 (Homo sapiens, UniProt P61073); experiment: (§1) Inhibitory activity based on the inhibition of [Ca2+] mobilization induced by human SDF-1alpha stimulation through C-X-C chemokine receptor type 4
Summary of the method: (§2)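 CHO cells transfected with CXCR4 were loaded with Fura-2-AM for 1–2 h and then pretreated with analogue. Recombinant human SDF-1α was added 3 min later. [Ca2+]i rise was measured spectrofluorometrically by a modified Fura-2 method, and IC50 was derived from inhibition of mobilization. Values are the mean of two experiments.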

[2] = target: T1, C-X-C chemokine receptor type 4; experiment: as §1; summary of the method: as §2; remark: listed apart in the source

T1 sequence (P61073 whole entry): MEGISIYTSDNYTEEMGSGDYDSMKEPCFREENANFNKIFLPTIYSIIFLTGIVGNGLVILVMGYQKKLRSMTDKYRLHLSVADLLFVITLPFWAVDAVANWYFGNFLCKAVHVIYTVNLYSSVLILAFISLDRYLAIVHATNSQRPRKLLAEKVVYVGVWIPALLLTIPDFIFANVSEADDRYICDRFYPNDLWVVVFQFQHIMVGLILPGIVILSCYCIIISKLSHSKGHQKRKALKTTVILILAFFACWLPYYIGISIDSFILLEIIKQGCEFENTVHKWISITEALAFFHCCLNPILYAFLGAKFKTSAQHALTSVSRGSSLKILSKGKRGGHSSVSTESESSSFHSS

IC50 [1]: 27 nM
IC50 [2]: 30 nM
Compound: C[C@H]1/C=C\[C@@H](CCCCN)NC(=O)[C@H](CCCCN)NC(=O)[C@H](CCCNC(=N)N)NC(=O)[C@H](Cc2ccc(O)cc2)NC(=O)[C@@H](NC(=O)[C@H](Cc2c[nH]c3ccccc23)NC(=O)[C@H](CCCNC(=N)N)NC(=O)[C@@H](N)CCCN=C(N)N)CSSC[C@@H](C(=O)N[C@@H](CCCNC(=N)N)C(=O)O)NC(=O)[C@H](CCCNC(N)=O)NC(=O)[C@H](CCCNC(=N)N)NC(=O)[C@H](Cc2ccc(O)cc2)NC1=O
